The source of these data is PubChem BioAssay.

Assay [1] can be described thus: nonspecific flux increase, KCNQ1-free cells – parental CHO cells, counter-screen for KCNQ1 potentiator project (AID 493006;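 active = duplicate-averaged activation above buffer control mean plus 5 SD of those controls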). The note with it: parental CHO-K1 cells, FluxOR thallium flux, at 10 µM; stronger effect = higher value. In short, it runs like this: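 Benchmarks – buffer and R-L3 controls · Assay system – untransfected host CHO-K1 cells with FluxOR thallium dye · Measure – fluorescence change ratio scaled 0% buffer, 100% R-L3 · Technique – kinetic thallium-flux fluorescence · Timing – overnight 37 °C plating, 90 min RT dye, 20 min compound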

The target in assay [2] is Potassium voltage-gated channel subfamily KQT member 1 (Homo sapiens) (UniProt P51787). Kind of assay: enhancement of KCNQ1 channel thallium flux – FluxOR thallium flux, CHO cells, duplicates, confirmation (AID 493007;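 active = potentiation averaged over duplicate wells exceeding buffer-only control mean by more than 3 SD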;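 as to outcome: cells depolarized by a potassium plus thallium sulfate stimulus after compound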). The note with it: KCNQ1 cell line, FluxOR thallium flux fluorescence, at 10 µM; stronger effect = higher value, % of reference activator effect, buffer zero. In short, it runs like this:
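Material: CHO cells stably expressing the KCNQ1 potassium channel / Times: dye 90 min then compound 20 min, both at room temperature / Detection: kinetic thallium influx fluorescence with FluxOR dye, 10 s baseline, 110 s post-stimulus / Benchmarks: buffer-only wells as 0% and R-L3 activator as 100% / Replicates: each compound tested in duplicate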

The target in assay [3] is Potassium voltage-gated channel subfamily KQT member 2 (Rattus norvegicus) (UniProt O88943). Kind of assay: KCNQ2 thallium flux enhancement – KCNQ2-CHO-K1 cells, selectivity assay for KCNQ1 potentiator project (AID 493009).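 Also: assay conditions were tuned for KCNQ1 rather than KCNQ2 modulators; signal is max minus min fluorescence divided by baseline after thallium stimulus.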 The note with it: FluxOR thallium flux fluorescence, at 10 µM; stronger effect = higher value, scaled: buffer 0, activator control 100.
Potassium voltage-gated channel subfamily KQT member 2 (Rattus norvegicus), sequence (O88943 whole entry, looked up): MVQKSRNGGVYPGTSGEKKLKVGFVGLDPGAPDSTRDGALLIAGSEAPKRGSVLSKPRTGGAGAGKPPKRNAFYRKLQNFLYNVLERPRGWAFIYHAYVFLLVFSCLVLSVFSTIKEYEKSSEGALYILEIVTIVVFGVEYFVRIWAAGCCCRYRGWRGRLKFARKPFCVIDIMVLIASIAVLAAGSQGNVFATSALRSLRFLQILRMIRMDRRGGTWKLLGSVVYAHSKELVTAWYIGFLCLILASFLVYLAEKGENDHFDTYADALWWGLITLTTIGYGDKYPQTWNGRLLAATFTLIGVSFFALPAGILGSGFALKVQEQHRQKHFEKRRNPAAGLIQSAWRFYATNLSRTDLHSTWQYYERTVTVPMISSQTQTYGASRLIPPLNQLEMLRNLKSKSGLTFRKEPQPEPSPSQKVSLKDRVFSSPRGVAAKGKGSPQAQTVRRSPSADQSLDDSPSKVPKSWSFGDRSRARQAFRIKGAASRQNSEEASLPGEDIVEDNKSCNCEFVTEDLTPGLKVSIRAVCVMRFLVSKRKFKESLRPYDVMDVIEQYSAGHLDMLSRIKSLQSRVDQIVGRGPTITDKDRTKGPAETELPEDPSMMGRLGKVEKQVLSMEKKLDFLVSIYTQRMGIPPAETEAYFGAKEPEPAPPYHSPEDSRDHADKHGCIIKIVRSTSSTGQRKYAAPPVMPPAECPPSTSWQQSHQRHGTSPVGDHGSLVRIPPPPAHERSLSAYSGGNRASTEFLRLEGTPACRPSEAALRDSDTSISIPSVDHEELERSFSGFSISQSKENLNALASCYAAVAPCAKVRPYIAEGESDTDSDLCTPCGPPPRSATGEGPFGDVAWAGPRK
Assay [4] deals with Potassium voltage-gated channel subfamily KQT member 1 (Homo sapiens) (UniProt P51787). Briefly: KCNQ1 activators by electrophysiology – IonWorks patch clamp, KCNQ1-CHO cells, orthogonal assay for KCNQ1 potentiator project, confirmation (AID 493184;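 active = current rise at least 3 SD above the untreated control mean in each of two repeat wells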). The note with it: automated patch clamp current, at 10 µM; stronger effect = higher value. In short, it runs like this: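 Probe or stimulus: depolarizing pulse to +40 mV from -90 mV; Material: CHO cells carrying KCNQ1; Compound: one dose, 10 µM final; Signal: automated voltage clamp, amphotericin B perforated patch; Read-out basis: percent current increase versus pre-compound level; Buffer or medium: pH 7.4 external bath; Replication: duplicates.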
Potassium voltage-gated channel subfamily KQT member 1 (Homo sapiens), sequence (P51787 whole entry, looked up): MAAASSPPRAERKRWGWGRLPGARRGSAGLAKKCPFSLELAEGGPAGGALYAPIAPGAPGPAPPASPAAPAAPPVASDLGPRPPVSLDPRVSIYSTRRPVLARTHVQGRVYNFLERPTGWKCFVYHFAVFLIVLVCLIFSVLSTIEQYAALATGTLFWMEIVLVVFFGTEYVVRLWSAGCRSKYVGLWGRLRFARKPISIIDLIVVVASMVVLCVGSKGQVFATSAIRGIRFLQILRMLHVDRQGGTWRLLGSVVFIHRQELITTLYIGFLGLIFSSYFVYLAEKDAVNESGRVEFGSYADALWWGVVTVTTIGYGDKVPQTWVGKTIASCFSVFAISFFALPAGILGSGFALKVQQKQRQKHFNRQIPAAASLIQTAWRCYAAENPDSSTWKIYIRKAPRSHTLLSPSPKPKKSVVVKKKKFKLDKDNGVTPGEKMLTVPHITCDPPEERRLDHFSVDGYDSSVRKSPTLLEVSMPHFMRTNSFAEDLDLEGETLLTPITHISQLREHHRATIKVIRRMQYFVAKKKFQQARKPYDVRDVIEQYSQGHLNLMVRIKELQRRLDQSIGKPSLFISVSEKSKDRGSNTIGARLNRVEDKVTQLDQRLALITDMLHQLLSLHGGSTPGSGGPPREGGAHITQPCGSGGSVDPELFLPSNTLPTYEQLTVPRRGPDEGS

In assay [5] the target is Potassium voltage-gated channel subfamily E member 1 (Homo sapiens) + Potassium voltage-gated channel subfamily KQT member 1 (Homo sapiens) (UniProt P15382+P51787). Kind of assay: KCNQ1-E1 channel activation – thallium flux, CHO-K1 KCNQ1/E1 cells, selectivity assay for KCNQ1 potentiator project, confirmation (AID 493186;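 active = mean duplicate activation above the buffer control mean plus 5 SD of those controls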). The note with it: FluxOR thallium flux, at 10 µM; stronger effect = higher value. In short, it runs like this:
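system = KCNQ1/E1-expressing stable CHO-K1 cell line | doses = single compound concentration per well | times = dye 90 min, compound 20 min, room temperature | measured by = FluxOR Tl+ flux fluorescence, kinetic read | evaluation = fluorescence rise relative to baseline, as percent of R-L3 response above buffer | controls = buffer and R-L3 | replicates = duplicate wells per compound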

The source made the active and inactive calls.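 The calls were made as follows, unless noted: active = mean duplicate potentiation above the buffer control mean plus 5 SD of buffer wells; inactive = the rest.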

Potassium voltage-gated channel subfamily E member 1 (Homo sapiens) + Potassium voltage-gated channel subfamily KQT member 1 (Homo sapiens), sequence (P51787 whole entry, looked up): as the sequence (P51787 whole entry, looked up) above

For the molecule `COc1cc(OC)c(-n2cc(-c3ccc(Cl)cc3)[nH]c2=O)cc1Cl`, the outcome in assay [1], in assay [2], in assay [3], in assay [4] and in assay [5] was inactive.

As for `COc1ccc(NC(=O)CN2CCN(C3c4ccccc4-c4ccccc43)CC2)cc1`, the result in assay [1], in assay [2], in assay [3], in assay [4] and in assay [5] was inactive.

As for `COC(=O)C1=C(C)N(c2ccc(F)c(Cl)c2)C(=O)C1`, the result in assay [1], in assay [2], in assay [3], in assay [4] and in assay [5] was inactive.

With `Cc1ccc(C)c(N/C(N)=N/c2nc(C)cc(C)n2)c1`, the result in assay [1], in assay [2], in assay [3], in assay [4] and in assay [5] was inactive.

As for `S=c1nc[nH]c2c1[nH]c1ccc(Cl)cc12`, the outcome in assay [1], in assay [2], in assay [3], in assay [4] and in assay [5] was inactive.

As for `COc1ccc(-c2nn(-c3ccccc3)cc2C(=O)NC(=S)NNC(=O)c2ccncc2)cc1`, the result in assay [1], in assay [3], in assay [4] and in assay [5] was inactive. Also, the potentiation in assay [2] was 17.5% (active).

In the case of `CS(=O)(=O)c1ccc(C(=O)OCc2nnc(-c3ccccc3)o2)cc1[N+](=O)[O-]`, the outcome in assay [1], in assay [2], in assay [3], in assay [4] and in assay [5] was inactive.

For `COc1cc(OC)cc(-c2nnc(Nc3nc4c(F)cccc4s3)o2)c1`, the outcome in assay [1], in assay [2], in assay [3], in assay [4] and in assay [5] was inactive.

`CN(C)CCNc1ncnc2c1sc1nc(N3CCOCC3)c3c(c12)CC(C)(C)SC3`: the outcome in assay [1], in assay [2], in assay [3], in assay [4] and in assay [5] was inactive.

`COc1ccccc1NC(=O)CC1C(=O)NCCN1C(=O)Nc1ccc(Cl)c(Cl)c1` (stereo not given): the result in assay [1], in assay [4] and in assay [5] was inactive. The potentiation in assay [2] is 37.5% (active); in assay [3], 157% (active).

Turning to `O=C(NC(=S)Nc1cc(C(F)(F)F)ccc1N1CCOCC1)c1sc2ccccc2c1Cl`, the result in assay [1], in assay [2], in assay [3], in assay [4] and in assay [5] was inactive.

In the case of `O=C(NCc1ccccc1)c1ccc2c(c1)C(=O)N(Cc1cccnc1)C2=O`, the result in assay [1], in assay [3], in assay [4] and in assay [5] was inactive. Further, the potentiation in assay [2] was 17.5% (active).

For `Cn1c(=O)cc(NCc2ccccc2)[nH]c1=O`, the outcome in assay [1], in assay [2], in assay [3], in assay [4] and in assay [5] was inactive.

As for `CCCC(=O)n1nc(-c2ccc(C)cc2)nc1NCc1ccco1`, the outcome in assay [1], in assay [4] and in assay [5] was inactive. Moreover, the potentiation in assay [2] is 80% (active); in assay [3], 148% (active).

For the molecule `O=c1cc(-c2ccccc2)nc2cc(-c3ccco3)[nH]n12`, the outcome in assay [1], in assay [2], in assay [3], in assay [4] and in assay [5] was inactive.

For `O=C(O)c1ccc2c(=O)n3cc(C(=O)c4ccccc4O)cc(Cl)c3nc2c1`, the outcome in assay [1], in assay [2], in assay [3], in assay [4] and in assay [5] was inactive.

On to `c1ccc(CNc2nc3ccccc3[nH]2)cc1`, for which the result in assay [1], in assay [2], in assay [3], in assay [4] and in assay [5] was inactive.

As for `CC(Sc1nncs1)C(=O)NC1CCCCC1C` (stereo not given), the outcome in assay [1], in assay [2], in assay [3], in assay [4] and in assay [5] was inactive.

For `CC1(C)CC(Nc2ccc(Nc3ccccc3)cc2)CC(C)(C)N1`, the outcome in assay [1], in assay [3], in assay [4] and in assay [5] was inactive. Further, the potentiation in assay [2] is 23.5% (active).

With `COC(=O)c1sccc1NC(=O)CSc1ccccc1NS(=O)(=O)c1cc(Cl)ccc1Cl`, the result in assay [1], in assay [2], in assay [3], in assay [4] and in assay [5] was inactive.

For the molecule `COc1ccc(-c2csc(NC(=S)NC(=O)c3ccco3)n2)cc1Br`, the result in assay [1], in assay [3], in assay [4] and in assay [5] was inactive. The potentiation in assay [2] is 25% (active).

With `CC1(c2ccc(OC(F)F)cc2)NC(=O)N(CC(=O)Nc2ccc3c(c2)OCO3)C1=O` (stereo not given), the result in assay [1], in assay [2], in assay [3], in assay [4] and in assay [5] was inactive.

In the case of `CCc1cc(C(=O)N2CCN(c3ccccn3)CC2)sc1C`, the outcome in assay [1], in assay [2], in assay [3], in assay [4] and in assay [5] was inactive.

For the molecule `CC(=O)c1cccc(OCc2cc(C(=O)N(C)C(C)c3ccccn3)no2)c1` (stereo not given), the result in assay [1], in assay [2], in assay [3], in assay [4] and in assay [5] was inactive.

With `Cc1cccc(Cn2c(O)c(N=NC(=S)Nc3ccccc3F)c3ccccc32)c1`, the result in assay [1], in assay [4] and in assay [5] was inactive. Also, the potentiation in assay [2] was 22.5% (active); in assay [3] it was 148% (active).

On to `CN1CCN(c2ccc(S(=O)(=O)N3CCCCC3)cc2NC(=O)COc2cccc(Cl)c2)CC1`, for which the outcome in assay [1], in assay [2], in assay [3], in assay [4] and in assay [5] was inactive.

Turning to `COC(=O)CSc1nc(NC(C)C)nc(N(C)C)n1`, the result in assay [1], in assay [2], in assay [3], in assay [4] and in assay [5] was inactive.

For the molecule `O=c1c2cc(F)ccc2[nH]c(=S)n1Cc1ccc(F)cc1`, the result in assay [1], in assay [2], in assay [3], in assay [4] and in assay [5] was inactive.
